The values that follow come from ChEMBL document CHEMBL4257476, “Design, synthesis and biological evaluation of novel 5-hydroxy-2-methyl-4H-pyran-4-one derivatives as antiglioma agents” (Medchemcomm, 2018).

What is called IC50 is the point on the concentration scale where inhibition reaches its midpoint. By inhibition is commonly meant the change of the read-out against control, counted positive when it falls.

SMILES strings stand for the structures. Bounds are passed on as bounds.

Assay [1] concerns HT-1080. Kind of assay: Antiproliferative activity against human HT1080 cells by MTT assay. It is filed as functional, cell-based. In a few lines: (§1)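 MTT viability: cells grown in DMEM with 10% FBS, 2 mM L-glutamine and penicillin/streptomycin at 37 °C, 5% CO2. Seeded 5000/well for 12 h. Compound diluted 1000× from DMSO stock (final DMSO <0.1%). MTT conversion to formazan for 4 h, absorbance at 562 nm. 4 replicate wells per concentration, at least three runs.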
(In general: Formazan colour is commonly taken as a measure of viable cells.)

Assay [2] has as its target Isocitrate dehydrogenase [NADP] cytoplasmic (Homo sapiens, UniProt O75874, R132H). Kind of assay: Inhibition of His-tagged recombinant human IDH1 R132H mutant expressed in Escherichia coli Rosetta (DE3) preincubated for 30 mins followed by NADPH/alpha-KG addition and measured after 1 hr. In outline:
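His-tagged mutant human IDH1 expressed from pET28a in E. coli Rosetta (DE3) with 1 mM IPTG, purified on Ni-NTA with imidazole step elution. Enzyme and compound preincubated 30 min at room temperature in 50 mM Tris, 200 mM NaCl, 5 mM β-mercaptoethanol, 2 mM MgSO4, 10% glycerol. MgCl2, NADPH and α-KG then added, 1 h at 37 °C; NADPH consumption read at 340 nm.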

Assay [3] deals with U-87 MG. Put plainly: Antiproliferative activity against human U87 cells by MTT assay. It is filed as functional, cell-based, U-87MG ATCC. In outline: as §1
For assay [4], the system named is HT-1080. Put plainly: Antimigratory activity in human HT1080 cells assessed as scratch area at 1 uM after 12 hrs (reference value: 23.3%). In kind it is functional.
Assay [5] has as its system U-87 MG. Put plainly: Inhibition of colony formation of human U87 cells after 8 days by Giemsa-Wright staining-based assay. In kind it is functional, cell-based. Particulars: U-87MG ATCC. In a few lines:
(§2)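 Colony formation: 200 cells/well in 6-well plates, 2 mL medium, treated 8 days with DMSO control or compound. Cells then washed three times with cold PBS, fixed in 95% cold MeOH for 15 min, and stained with Giemsa-Wright. Colonies counted by eye at least three times.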

In assay [6] the test system is U-87 MG. Put plainly: Inhibition of colony formation of human U87 cells at 1 uM after 8 days by Giemsa-Wright staining-based assay relative to control. In kind it is functional, U-87MG ATCC. The following applies: 192 h. In a few lines:
as §2

The subject of assay [7] is U-87 MG. Put plainly: Antimigratory activity in human U87 cells assessed as migration rate at 1 uM after 12 hrs by scratch assay (reference value: 51.3%). In kind it is functional, U-87MG ATCC.
Assay [8] relates to Isocitrate dehydrogenase [NADP] cytoplasmic (Homo sapiens), O75874 [R132H]. Kind of assay: Inhibition of IDH1 […] cells assessed as decrease in D-2HG levels at 1 uM after 48 hrs by HPLC-MS analysis relative to control. In kind it is cell-based. In outline: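 HT1080 cells (1×10^5/well, 6-well plates) attached overnight in DMEM with 10% dialyzed FBS. Treated 48 h with rising compound concentrations in 2 mL medium. Quantified by SIM at 147 Da from peak area against an authentic D-2HG standard curve.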

Assay [9] deals with HT-1080. Put plainly: Antimigratory activity in human HT1080 cells assessed as scratch area at 1 uM after 6 hrs (reference value: 58.7%). In kind it is functional.
The subject of assay [10] is HT-1080. Kind of assay: Inhibition of colony formation of human HT1080 cells at 0.5 uM after 8 days by Giemsa-Wright staining-based assay relative to control. It is filed as functional. The following applies: HT-1080, 192 h. In outline:
as §2

Assay [11] relates to HT-1080. Kind of assay: Inhibition of colony formation of human HT1080 cells at 1 uM after 8 days by Giemsa-Wright staining-based assay relative to control. It is filed as functional. Particulars: HT-1080, 192 h. In outline: as §2
Assay [12] relates to U-87 MG. Put plainly: Inhibition of colony formation of human U87 cells at 0.5 uM after 8 days by Giemsa-Wright staining-based assay relative to control. It is filed as functional, U-87MG ATCC. The following applies: 192 h. In a few lines:
as §2

Assay [13] relates to U-87 MG. Put plainly: Antimigratory activity in human U87 cells assessed as migration rate at 1 uM after 24 hrs by scratch assay (reference value: 17.5%). In kind it is functional, U-87MG ATCC.
The test system of assay [14] is HT-1080. Kind of assay: Antimigratory activity in human HT1080 cells assessed as scratch area at 10 uM after 12 hrs (reference value: 23.3%). In kind it is functional.
The subject of assay [15] is HT-1080. Kind of assay: Antimigratory activity in human HT1080 cells assessed as scratch area at 10 uM after 6 hrs (reference value: 58.7%). It is filed as functional.

Sequence of Isocitrate dehydrogenase [NADP] cytoplasmic (O75874 2-414 R132H limits assumed): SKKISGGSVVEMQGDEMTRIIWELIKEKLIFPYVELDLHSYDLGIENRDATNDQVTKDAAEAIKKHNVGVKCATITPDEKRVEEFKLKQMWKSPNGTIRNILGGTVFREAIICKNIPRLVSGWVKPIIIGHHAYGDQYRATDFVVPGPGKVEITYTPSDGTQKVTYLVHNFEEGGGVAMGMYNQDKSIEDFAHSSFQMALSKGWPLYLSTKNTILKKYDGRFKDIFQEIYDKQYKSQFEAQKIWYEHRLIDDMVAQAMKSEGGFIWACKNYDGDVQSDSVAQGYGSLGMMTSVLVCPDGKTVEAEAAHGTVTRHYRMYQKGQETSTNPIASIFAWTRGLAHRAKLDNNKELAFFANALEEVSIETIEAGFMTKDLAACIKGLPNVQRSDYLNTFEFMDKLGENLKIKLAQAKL
Sequence of Isocitrate dehydrogenase [NADP] cytoplasmic (Homo sapiens), O75874 [R132H] (O75874 whole entry R132H): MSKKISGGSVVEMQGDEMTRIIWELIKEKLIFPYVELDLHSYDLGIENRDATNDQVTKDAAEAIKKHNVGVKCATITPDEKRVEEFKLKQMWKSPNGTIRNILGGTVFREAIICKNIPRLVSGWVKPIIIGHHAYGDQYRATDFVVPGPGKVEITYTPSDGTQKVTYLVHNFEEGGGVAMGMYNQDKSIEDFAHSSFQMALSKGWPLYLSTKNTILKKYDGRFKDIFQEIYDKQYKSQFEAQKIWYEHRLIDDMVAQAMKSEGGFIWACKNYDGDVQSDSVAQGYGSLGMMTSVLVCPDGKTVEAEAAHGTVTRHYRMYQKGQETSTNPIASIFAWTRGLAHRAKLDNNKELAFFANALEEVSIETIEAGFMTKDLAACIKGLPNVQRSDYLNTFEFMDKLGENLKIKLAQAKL

For the molecule `C=CCOc1ccc(C(c2oc(C)cc(=O)c2O)c2oc(C)cc(=O)c2O)cc1`, the IC50 in assay [1] was 28.3 µM; in assay [2], above 50 µM; in assay [3], 30.9 µM.
`Cc1cc(=O)c(O)c(Cc2ccc(F)cc2)o1`: the IC50 in [1], in assay [2] and in assay [3] was above 50 µM each time.
`Cc1cc(=O)c(O)c(C(c2ccc(OCc3ccccc3)cc2)c2oc(C)cc(=O)c2O)o1`: the Activity was determined as 43.5% in [4], 82.8% in assay [7], 61% in [9] and 69.5% in assay [13]. Besides, the inhibition entry in [5] is “Dose-dependent effect”; in assay [8], 86.5%. Moreover, the results for the IC50 in [1], in [2] and in [3] were 1.43 µM, 23.1 µM and 4.6 µM, respectively. Besides, the inhibition at 1 µM in assay [6] was 96.8%; in [11], 99.5%. Moreover, the inhibition at 0.5 µM in assay [10] was 75%; in assay [12], 11.3%.
As for `Cc1cc(=O)c(O)c(Cc2ccc(OCc3ccccc3)cc2)o1`, the IC50 in assay [1], in assay [2] and in assay [3] was above 50 µM throughout.
With `Cc1cc(=O)c(O)c(C(c2ccc(CCc3ccccc3)cc2)c2oc(C)cc(=O)c2O)o1`, the IC50 in assay [1] was above 50 µM; in assay [2] it was above 50 µM; in [3] it was 27.2 µM.
In the case of `Cc1cc(=O)c(O)c(Cc2ccc(Cl)cc2)o1`, the half-maximal inhibitory concentration (IC50) in assay [1], in [2] and in assay [3] was above 50 µM each time.
For the molecule `COc1ccc(COc2ccc(C(c3oc(C)cc(=O)c3O)c3oc(C)cc(=O)c3O)cc2)cc1`, the half-maximal inhibitory concentration (IC50) in assay [1] turned out to be 2.6 µM; in assay [2], 32 µM; in assay [3], 5.2 µM.
On the same counts, the results for `Cc1cc(=O)c(O)c(Cc2ccccc2)o1` are above 50 µM, above 50 µM and above 50 µM.
With `Cc1cc(=O)c(O)c(C(c2ccc(OCc3ccc([N+](=O)[O-])cc3)cc2)c2oc(C)cc(=O)c2O)o1`, the IC50 was 3.06 µM in assay [1], above 50 µM in assay [2] and above 50 µM in assay [3].
Take `Cc1ccccc1C(C(=O)NC1CCCCC1)N(C(=O)Cn1ccnc1C)c1cccc(F)c1` (stereo not given): the Activity in [14] is given as 56%; in assay [7], 84%; in assay [13] it was 51%; in assay [15], 70%. Besides, the figures for the IC50 in assay [2] and in assay [3] were 0.08 µM and 20.1 µM, respectively. Besides, the inhibition in assay [8] amounted to 86.9%.
Consider `Cc1cc(=O)c(O)c(Cc2ccc(C(F)(F)F)cc2)o1`, for which the IC50 in assay [1] was 24.4 µM; in [2], above 50 µM; in assay [3], above 50 µM.
Consider `CCCOc1ccc(C(c2oc(C)cc(=O)c2O)c2oc(C)cc(=O)c2O)cc1`, for which the half-inhibitory concentration (IC50) in assay [1] was 26.6 µM; in assay [2] it was above 50 µM; in [3], 29.5 µM.
